Measured values as given in ChEMBL document CHEMBL4368873, “Novel O-methyl goniofufurone and 7-epi-goniofufurone derivatives: synthesis, in vitro cytotoxicity and SAR analysis” (Medchemcomm, 2018).
pIC50: −log10 of the molar value. Active and inactive are the calls of the source. The calls are words filed in the database; no cut-off is given here.

Legend:
HeLa = experiment: Cytotoxicity against human HeLa cells assessed as inhibition of cell growth after 72 hrs by MTT assay; format: functional, cell-based
K562 [1] = experiment: Cell cycle arrest in human K562 cells assessed as accumulation at G0/G1 phase at IC50 after 72 hrs by propidium iodide staining based flow cytometry (reference value: 47.51%); format: functional
K562 [2] = experiment: Cell cycle arrest in human K562 cells assessed as accumulation at G2/M phase at IC50 after 72 hrs by propidium iodide staining based flow cytometry (reference value: 24.13%); format: functional
K562 [3] = experiment: Cell cycle arrest in human K562 cells assessed as increase in accumulation at sub-G1 phase at IC50 after 72 hrs by propidium iodide staining based flow cytometry relative to control; format: functional
K562 [4] = experiment: Cell cycle arrest in human K562 cells assessed as accumulation at S phase at IC50 after 72 hrs by propidium iodide staining based flow cytometry (reference value: 26.52%); format: functional
HL-60 = experiment: Cytotoxicity against human HL60 cells assessed as inhibition of cell growth after 72 hrs by MTT assay; format: functional, cell-based; settings: HL-60, 72 h
Method in brief: (§1)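 Exponentially growing cells were exposed 72 h to compounds diluted from a 10 mM DMSO stock into serum-free medium. Growth was read by colorimetric MTT. Leukaemia/lymphoma lines (K562, HL-60, Jurkat, Raji) were grown in RPMI 1640; MCF-7, MDA-MB 231, HeLa, A549 and normal MRC-5 fibroblasts in DMEM; 37 °C, 5% CO2.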

K562 [5] = experiment: Up regulation of Bax expression in human K562 cells at IC50 measured after 72 hrs by Western blot analysis; format: functional, cell-based
K562 [6] = experiment: Up regulation of active Caspase-3 expression in human K562 cells at IC50 measured after 72 hrs by Western blot analysis; format: functional, cell-based
MDA-MB-231 [7] = experiment: Cytotoxicity against human MDA-MB-231 cells assessed as inhibition of cell growth after 72 hrs by MTT assay; format: functional, cell-based; settings: MDA-MB-231, 72 h
Jurkat = experiment: Cytotoxicity against human Jurkat cells assessed as inhibition of cell growth after 72 hrs by MTT assay; format: functional, cell-based; method in brief: as §1
K562 [8] = experiment: Up regulation of Bcl-2 expression in human K562 cells at IC50 measured after 72 hrs by Western blot analysis; format: functional, cell-based
K562 [9] = experiment: Induction of apoptosis in human K562 cells assessed as apoptotic cells at IC50 after 72 hrs by Annexin V-FITC/propidium iodide staining based flow cytometry relative to control; format: functional
Method in brief: (§2)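 K562 cells seeded at 5 × 10⁵ per well, treated 72 h at each compound's IC₅₀ level. Viability was checked by trypan blue exclusion. Viable cells were double-stained with Annexin V-FITC and propidium iodide and analysed by flow cytometry. Results are given as specific apoptosis or specific necrosis (%) relative to untreated cells.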

MCF7 = experiment: Cytotoxicity against human MCF7 cells assessed as inhibition of cell growth after 72 hrs by MTT assay; format: functional, cell-based; settings: MCF7, 72 h; method in brief: as §1
K562 [10] = experiment: Cytotoxicity against human K562 cells assessed as inhibition of cell growth after 72 hrs by MTT assay; format: functional, cell-based; settings: K562, 72 h
MRC5 = experiment: Cytotoxicity against human MRC5 cells assessed as inhibition of cell growth after 72 hrs by MTT assay; format: cell-based; settings: MRC5, 72 h
A549 [11] = experiment: Cytotoxicity against human A549 cells assessed as inhibition of cell growth after 72 hrs by MTT assay; format: functional, cell-based; settings: A549, 72 h
Raji = experiment: Cytotoxicity against human Raji cells assessed as inhibition of cell growth after 72 hrs by MTT assay; format: functional, cell-based
K562 [12] = experiment: Cell cycle arrest in human K562 cells assessed as accumulation at sub-G1 phase at IC50 after 72 hrs by propidium iodide staining based flow cytometry (reference value: 1.84%); format: functional
K562 [13] = experiment: Up regulation of cleaved PARP expression in human K562 cells at IC50 measured after 72 hrs by Western blot analysis; format: functional, cell-based
K562 [14] = experiment: Induction of apoptosis in human K562 cells assessed as necrotic cells at IC50 after 72 hrs by Annexin V-FITC/propidium iodide staining based flow cytometry relative to control; format: functional; method in brief: as §2
K562 [15] = experiment: Up regulation of Caspase-3 precursor expression in human K562 cells at IC50 measured after 72 hrs by Western blot analysis; format: functional, cell-based
A549 [16] = experiment: Potency index, ratio of doxorubicin IC50 to test compound IC50 for human A549 cells; format: functional
K562 [17] = experiment: Down regulation of Bcl-2 expression in human K562 cells at IC50 measured after 72 hrs by Western blot analysis; format: functional, cell-based
K562 [18] = experiment: Down regulation of Bax expression in human K562 cells at IC50 measured after 72 hrs by Western blot analysis; format: functional, cell-based
MDA-MB-231 [19] = experiment: Potency index, ratio of doxorubicin IC50 to test compound IC50 for human MDA-MB-231 cells; format: functional

Row | SMILES | pIC50 (HeLa) | Activity (K562 [1]) | Activity (K562 [2]) | fold change (FC) (K562 [3]) | Activity (K562 [4]) | pIC50 (HL-60) | Activity (K562 [5]) | pIC50 (MDA-MB-231 [7]) | pIC50 (Jurkat) | Activity (K562 [8]) | Activity (K562 [9]) | pIC50 (MCF7) | pIC50 (K562 [10]) | pIC50 (MRC5) | pIC50 (A549 [11]) | pIC50 (Raji) | Activity (K562 [12]) | Activity (K562 [13]) | Activity (K562 [14]) | Activity (K562 [15]) | other results
1 | CO[C@@H]1[C@H]2OC(=O)C[C@H]2O[C@@H]1C(O)(c1ccccc1)c1ccccc1 | 4.90 | 43.35% | 28.75% | 5.5 | 17.77% | 5.63 | Active | 4.29 | 5.01 | Active | 33.41% | 4.94 | 4.54 | < 4.00 | 4.82 | 4.72 | 10.13% | Active | 8.73% | Active | Activity (K562 [6]): Active
2 | CO[C@@H]1[C@H]2OC(=O)C[C@H]2O[C@@H]1C(=O)c1ccccc1 | 5.19 | 45.46% | 29.53% |  | 23.68% | 4.95 | Active | 4.39 | 5.05 | Active | 2.1% | 5.46 | 4.65 | < 4.00 | 5.59 | 4.59 | 1.33% | Active | -0.59% | Active | Ratio IC50 (A549 [16]): 2
3 | CO[C@@H]1[C@H]2OC(=O)C[C@H]2O[C@@H]1[C@H](OC)c1ccccc1 | 4.25 | 44.86% | 28.3% | 3.5 | 20.48% | 5.66 | Active | 5.87 | 5.63 | Active | 4.32% | < 4.00 | 4.83 | < 4.00 | 4.58 | 4.91 | 6.36% | Active | 0.11% | Active | Activity (K562 [6]): Active
4 | CO[C@@H](c1ccccc1)[C@H]1O[C@@H]2CC(=O)O[C@@H]2[C@H]1O | 5.07 | 53.39% | 20.9% | 3 | 19.68% | 5.79 |  | 6.89 | 4.90 |  | 11.17% | < 4.00 | 4.94 | < 4.00 | 5.27 | 4.68 | 6.03% | Active | 0.55% |  | Activity (K562 [17]): Active; Activity (K562 [18]): Active
5 | O=C1C[C@H]2O[C@H]([C@H](O)c3ccccc3)[C@H](O)[C@H]2O1 |  | 52.47% | 24.34% |  | 21.03% | < 4.00 | Active | 4.12 |  | Active | -0.36% |  |  | < 4.00 |  |  | 2.16% | Active | -0.31% |  | 
6 | CO[C@H](c1ccccc1)[C@H]1O[C@@H]2CC(=O)O[C@@H]2[C@H]1O | 5.25 | 52.09% | 24.89% |  | 20.61% | 5.53 |  | 7.19 | 4.81 |  | -0.27% | < 4.00 | 5.10 | < 4.00 | 5.58 | 4.81 | 2.4% | Active | -0.5% |  | Ratio IC50 (MDA-MB-231 [19]): 1.5; Activity (K562 [17]): Active; Activity (K562 [18]): Active; Ratio IC50 (A549 [16]): 2
7 | CO[C@@H]1[C@H]2OC(=O)C[C@H]2O[C@@H]1[C@@H](O)c1ccccc1 | 4.96 | 35.04% | 21.21% | 15.5 | 15.08% | 4.72 |  | 4.45 | 4.81 |  | 55.48% | 4.90 | 5.07 | < 4.00 | 4.42 | 4.91 | 28.67% | Active | 2.57% |  | Activity (K562 [17]): Active; Activity (K562 [18]): Active
8 | CO[C@@H]1[C@H]2OC(=O)C[C@H]2O[C@@H]1[C@H](O)c1ccccc1 | 5.06 | 47.34% | 24.32% |  | 26.52% | 4.60 | Active | 4.54 | 4.60 |  | 2.69% | 5.39 | 5.27 | < 4.00 | 4.63 | 5.06 | 1.82% | Active | -0.54% |  | Activity (K562 [17]): Active
9 | CO[C@@H]1[C@H]2OC(=O)C[C@H]2O[C@@H]1[C@@H](OC)c1ccccc1 | 4.05 | 48.59% | 26.35% |  | 22.66% | 5.36 | Active | 5.58 | 5.77 | Active | 1.7% | < 4.00 | 5.03 | 4.06 | 4.60 | 4.98 | 2.4% | Active | -0.44% | Active | 
